ChEMBL document CHEMBL3259611, “Suppression of inflammatory responses by handelin, a guaianolide dimer from Chrysanthemum boreale, via downregulation of NF-κB signaling and pro-inflammatory cytokine production” (J Nat Prod, 2014)
The source made the active and inactive calls. The rule behind the calls is not given here.

Assays:
RAW264.7 [1] = assay: Antiinflammatory activity in mouse RAW264.7 cells assessed as inhibition of LPS-induced nitric oxide production at 20 uM administered 30 mins prior to LPS challenge measured after 20 hrs by Griess assay relative to control; format: functional
How it was run: (§1)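 RAW 264.7 cells at 3 × 10^5 cells/mL in phenol red-free 10% FBS DMEM, pretreated for 30 min, then given 1 μg/mL LPS for 20 h. Nitrite in the medium was read by Griess reaction at 540 nm against a sodium nitrite standard curve. % inhibition was calculated versus vehicle control, and IC50 by nonlinear regression. Mean ± SD of triplicates.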

RAW264.7 [2] = assay: Antiinflammatory activity in mouse RAW264.7 cells assessed as inhibition of LPS-induced nitric oxide production at 40 uM administered 30 mins prior to LPS challenge measured after 20 hrs by Griess assay relative to control; format: functional; how it was run: as §1
RAW264.7 [3] = assay: Inhibition of LPS-induced NFkappaB transcriptional activity in mouse RAW264.7 cells assessed as reduction of phosphorylated IkappaB-alpha level at 10 uM after 30 mins by Western blotting analysis relative to control; format: cell-based
How it was run: (§2)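 Macrophages were exposed to compound for 30 min before LPS stimulation, with proteins extracted 30 min later. Nuclear extracts were prepared in Tris/KCl/NP-40 lysis buffer, then 420 mM NaCl buffer, and the cytosolic fraction was kept for IκB-α. Western blot on PVDF with ECL detection. Tests in triplicate; representative of three separate experiments.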

RAW264.7 [4] = assay: Antiinflammatory activity in mouse RAW264.7 cells assessed as inhibition LPS-induced TNF-alpha protein expression after 4 hrs by Western blotting analysis; format: functional, cell-based
How it was run: (§3)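 RAW 264.7 cells stimulated with LPS (1 μg/mL) with or without compound for 4 h. Lysates were resolved by 6−15% SDS-PAGE and blotted to PVDF. Blocked in 5% milk/PBST, primary antibody overnight at 4 °C, secondary antibody 2 h, detected by ECL. Triplicate, representative of three experiments.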

RAW264.7 [5] = assay: Antiinflammatory activity in mouse RAW264.7 cells assessed as inhibition LPS-induced IL-1beta protein expression after 4 hrs by Western blotting analysis; format: functional, cell-based; how it was run: as §3
Rattus norvegicus = assay: Antiinflammatory activity in rat paw edema model assessed as inhibition of carrageenan-induced paw edema at 10 mg/kg, po administered 30 mins prior to carrageenan challenge measured after 4 hrs relative to vehicle-treated control; format: functional
How it was run: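 Male SD rats (150−170 g) given compound orally in 0.5% CMC-Na 30 min before subplantar injection of 0.1 mL 1% carrageenan; the contralateral paw received saline. Paw volume was measured by plethysmometer from 0 to 6 h, with inhibition taken at 4 h versus vehicle. Mean ± SD, n = 6.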

Mus musculus = assay: Antiinflammatory activity in ICR mouse ear edema model assessed as inhibition of TPA-induced ear edema at 10 mg/kg, po administered 30 mins prior to TPA challenge measured after 4 hrs relative to vehicle-treated control; format: functional
How it was run: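 ICR mice (male, 18−20 g, 5 weeks old) dosed orally 30 min before TPA (1.0 μg in 20 μL acetone) was applied to inner and outer surfaces of the right ear. Killed by cervical dislocation after 4 h. Edema taken as the weight of a 5 mm punch biopsy of the right ear over the left. Ear homogenates were Western blotted for iNOS, COX-2 and IL-1β.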

RAW264.7 [6] = assay: Antiinflammatory activity in mouse RAW264.7 cells assessed as inhibition of LPS-induced iNOS protein expression at 20 uM after 16 hrs by Western blotting analysis relative to control; format: functional
How it was run: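 RAW 264.7 cells given LPS (1 μg/mL) with or without compound for 16 h. Cell lysates were Western blotted for iNOS and COX-2 (6−15% SDS-PAGE, PVDF, ECL detection). Performed in triplicate.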

[7] = biological target: T1, Nuclear factor NF-kappa-B p105 subunit (Mus musculus) (UniProt P25799); assay: Inhibition of LPS-induced NFkappaB P50 protein nuclear translocation in mouse RAW264.7 cells at 20 uM after 30 mins by Western blotting analysis relative to control; format: cell-based; how it was run: as §2
T1 sequence (whole entry): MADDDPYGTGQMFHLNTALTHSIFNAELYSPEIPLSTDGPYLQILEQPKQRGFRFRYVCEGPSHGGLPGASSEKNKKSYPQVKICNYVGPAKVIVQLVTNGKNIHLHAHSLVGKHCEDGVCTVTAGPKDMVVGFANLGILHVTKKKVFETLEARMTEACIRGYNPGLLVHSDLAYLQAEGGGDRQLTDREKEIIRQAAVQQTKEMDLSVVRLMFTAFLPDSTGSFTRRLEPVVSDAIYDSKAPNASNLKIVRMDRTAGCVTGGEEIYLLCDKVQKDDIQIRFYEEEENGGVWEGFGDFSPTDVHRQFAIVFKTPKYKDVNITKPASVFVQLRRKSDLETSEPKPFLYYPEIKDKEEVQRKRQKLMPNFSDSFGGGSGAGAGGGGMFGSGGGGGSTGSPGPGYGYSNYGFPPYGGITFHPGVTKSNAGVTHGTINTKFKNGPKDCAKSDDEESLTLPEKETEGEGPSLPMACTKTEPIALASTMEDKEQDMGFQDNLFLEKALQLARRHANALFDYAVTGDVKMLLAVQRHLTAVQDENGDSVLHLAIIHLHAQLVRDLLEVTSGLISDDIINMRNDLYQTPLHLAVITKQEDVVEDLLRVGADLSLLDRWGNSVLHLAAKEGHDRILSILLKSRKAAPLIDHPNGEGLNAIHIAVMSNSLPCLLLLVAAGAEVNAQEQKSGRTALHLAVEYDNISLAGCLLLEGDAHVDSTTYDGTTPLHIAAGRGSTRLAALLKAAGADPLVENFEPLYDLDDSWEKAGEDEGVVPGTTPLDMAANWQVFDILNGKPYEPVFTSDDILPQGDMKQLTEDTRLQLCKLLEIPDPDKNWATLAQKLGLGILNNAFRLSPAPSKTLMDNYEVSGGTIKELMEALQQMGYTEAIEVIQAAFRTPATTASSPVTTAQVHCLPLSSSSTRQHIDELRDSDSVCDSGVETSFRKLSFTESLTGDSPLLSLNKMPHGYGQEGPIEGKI

[8] = biological target: T1, Nuclear factor NF-kappa-B p105 subunit (Mus musculus); assay: Inhibition of LPS-induced NFkappaB P50 protein nuclear translocation in mouse RAW264.7 cells at 40 uM after 30 mins by Western blotting analysis relative to control; format: cell-based; how it was run: as §2
RAW264.7 [9] = assay: Antiinflammatory activity in mouse RAW264.7 cells assessed as inhibition LPS-induced TNF-alpha protein expression at 20 uM after 4 hrs by Western blotting analysis relative to control; format: functional
RAW264.7 [10] = assay: Antiinflammatory activity in mouse RAW264.7 cells assessed as inhibition LPS-induced TNF-alpha protein expression at 40 uM after 4 hrs by Western blotting analysis relative to control; format: functional
[11] = biological target: Mitogen-activated protein kinase 1 and 3 (ERK2 and ERK1) (Mus musculus) (UniProt P63085+Q63844); assay: Inhibition LPS-induced ERK1/2 phosphorylation at Thr202/Tyr204 in mouse RAW264.7 cells at 20 uM administered 30 mins prior to LPS challenge measured after 30 mins by Western blotting analysis; format: cell-based
Mitogen-activated protein kinase 1 and 3 (ERK2 and ERK1) (Mus musculus), sequence (P63085 whole entry, looked up): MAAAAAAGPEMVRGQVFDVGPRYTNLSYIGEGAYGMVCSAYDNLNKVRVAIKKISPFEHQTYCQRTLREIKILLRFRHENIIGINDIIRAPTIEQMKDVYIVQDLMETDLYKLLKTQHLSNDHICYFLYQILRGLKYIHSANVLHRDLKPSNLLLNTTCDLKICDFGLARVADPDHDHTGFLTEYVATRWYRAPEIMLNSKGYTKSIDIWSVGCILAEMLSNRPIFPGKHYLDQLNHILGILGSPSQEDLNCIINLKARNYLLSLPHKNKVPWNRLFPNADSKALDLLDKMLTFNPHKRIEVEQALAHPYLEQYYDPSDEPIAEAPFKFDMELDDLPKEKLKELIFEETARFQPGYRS
Mitogen-activated protein kinase 1 and 3 (ERK2 and ERK1) (Mus musculus), sequence (Q63844 whole entry, looked up): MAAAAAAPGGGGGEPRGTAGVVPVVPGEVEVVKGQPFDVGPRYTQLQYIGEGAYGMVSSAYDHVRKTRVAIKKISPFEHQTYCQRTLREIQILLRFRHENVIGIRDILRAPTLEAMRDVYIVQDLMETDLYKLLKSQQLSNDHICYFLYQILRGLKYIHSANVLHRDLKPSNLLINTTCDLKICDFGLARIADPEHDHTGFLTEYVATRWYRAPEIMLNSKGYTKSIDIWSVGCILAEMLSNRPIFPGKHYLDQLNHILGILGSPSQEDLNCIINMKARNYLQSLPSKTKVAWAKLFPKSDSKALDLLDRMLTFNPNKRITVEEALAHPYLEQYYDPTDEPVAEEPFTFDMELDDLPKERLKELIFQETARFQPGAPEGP
How it was run: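 RAW 264.7 cells pretreated with compound for 30 min, then stimulated with LPS for 30 min. Protein extracts were Western blotted for phosphorylated ERK and JNK (SDS-PAGE, PVDF, ECL detection).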

Compound: C=C1C(=O)O[C@@H]2[C@@H]3[C@@]4(C=C[C@@]3(C)[C@]3(C4)C(=O)O[C@@H]4[C@H]5C(C)=CC[C@H]5[C@](C)(O)C[C@H](OC(C)=O)[C@H]43)[C@](C)(O)CC[C@@H]12
- inhibition (INH) (RAW264.7 [1]): >84%
- inhibition (INH) (RAW264.7 [2]): 98%
- inhibition (RAW264.7 [3]): Active
- inhibition (RAW264.7 [4]): Dose-dependent effect
- inhibition (RAW264.7 [5]): Dose-dependent effect
- inhibition in vivo at 10 mg/kg (Rattus norvegicus): 22%
- inhibition in vivo at 10 mg/kg (Mus musculus): 43%
- fold change (FC) (RAW264.7 [6]): 0.29
- fold change (FC) [7]: 0.21
- fold change (FC) [8]: 0.16
- fold change (FC) (RAW264.7 [9]): 0.76
- fold change (FC) (RAW264.7 [10]): 0.56
- fold change (FC) [11]: 0.79
